Drawing on ChEMBL document CHEMBL1126201, “Synthesis, characterization, and biological evaluation of a novel class of N-(arylethyl)-N-alkyl-2-(1-pyrrolidinyl)ethylamines: structural requirements and binding affinity at the sigma receptor” (J Med Chem, 1992), this text covers Ki for 8 compounds.

Molecules are shown by their SMILES. pKi: −log10 of the molar value.

Assay [1] concerns Glutamate [NMDA] receptor. Description: Ability to displace [3H]TCP from PCP receptor in guinea pig membranes; No inhibition. It counts as cell membranes, Cavia porcellus. The gist of the method:
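Guinea pig brain crude P2 membranes (500 µg protein) incubated with 5 nM [3H]TCP in 5 mM Tris-HCl pH 7.4, 0.5 mL, 60 min at 4 °C; stopped by ice-cold buffer and filtration through polyethylenimine-soaked (0.3%) glass-fiber filters, washed twice. Nonspecific binding with 10 µM cyclazocine. Screened at 100, 1000 and 10,000 nM; duplicates.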

Assay [2] has as its target D(2) dopamine receptor (Rattus norvegicus, UniProt P61169). The experiment in a line: Ability to displace [3H]sulpiride from dopamine receptor D2 in rat brain. It counts as tissue-based. The gist of the method:
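Rat (male Sprague-Dawley) brain P2 membranes, 500 µg protein, with 5 nM [3H]-(-)-sulpiride in 50 mM Tris-HCl pH 7.7 + 120 mM NaCl, 60 min at 25 °C; haloperidol 1 µM for nonspecific binding; filtration, two washes.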

Assay [3] deals with Kappa-type opioid receptor (Cavia porcellus, UniProt P41144). Description: Ability to displace [3H]bremazocine from opioid receptor kappa in guinea pig brain membranes; No inhibition. It counts as cell membranes. The gist of the method: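 Kappa sites labeled with 2 nM [3H]bremazocine on guinea pig brain P2 membranes (500 µg protein) in 10 mM Tris-HCl pH 7.4, 0.5 mL, with 100 nM DAGO and 100 nM DSTLE to mask mu/delta; 90 min at 25 °C. Terminated by ice-cold buffer and glass-fiber filtration. Screened at 100, 1000 and 10,000 nM; duplicates.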
Kappa-type opioid receptor, sequence (P41144 whole entry): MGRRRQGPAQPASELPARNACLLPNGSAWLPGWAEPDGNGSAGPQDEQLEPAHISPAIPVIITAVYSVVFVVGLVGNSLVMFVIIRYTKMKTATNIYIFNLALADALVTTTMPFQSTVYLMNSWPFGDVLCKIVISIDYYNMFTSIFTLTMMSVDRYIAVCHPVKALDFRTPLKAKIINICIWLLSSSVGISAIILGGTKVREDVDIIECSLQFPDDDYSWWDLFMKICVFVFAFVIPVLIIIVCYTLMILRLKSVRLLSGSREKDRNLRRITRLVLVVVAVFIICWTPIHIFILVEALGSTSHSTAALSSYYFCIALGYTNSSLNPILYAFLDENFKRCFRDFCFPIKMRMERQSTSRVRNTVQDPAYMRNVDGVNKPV

In assay [4] the target is Glutamate [NMDA] receptor. The experiment in a line: Ability to displace [3H]TCP from PCP receptor in guinea pig membranes. It counts as cell membranes, Cavia porcellus. A digest of the protocol: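 Guinea pig brain (minus cerebella) crude P2 membranes, 500 µg protein, incubated with 5 nM [3H]TCP in 5 mM Tris-HCl pH 7.4 for 60 min at 4 °C. Filtered on polyethylenimine-soaked glass-fiber filters; nonspecific binding defined with 10 µM cyclazocine. […] Duplicates, 2–3 experiments; IC50 converted to Ki by Cheng-Prusoff (Kd 25 nM).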

D(2) dopamine receptor, sequence (P61169 whole entry): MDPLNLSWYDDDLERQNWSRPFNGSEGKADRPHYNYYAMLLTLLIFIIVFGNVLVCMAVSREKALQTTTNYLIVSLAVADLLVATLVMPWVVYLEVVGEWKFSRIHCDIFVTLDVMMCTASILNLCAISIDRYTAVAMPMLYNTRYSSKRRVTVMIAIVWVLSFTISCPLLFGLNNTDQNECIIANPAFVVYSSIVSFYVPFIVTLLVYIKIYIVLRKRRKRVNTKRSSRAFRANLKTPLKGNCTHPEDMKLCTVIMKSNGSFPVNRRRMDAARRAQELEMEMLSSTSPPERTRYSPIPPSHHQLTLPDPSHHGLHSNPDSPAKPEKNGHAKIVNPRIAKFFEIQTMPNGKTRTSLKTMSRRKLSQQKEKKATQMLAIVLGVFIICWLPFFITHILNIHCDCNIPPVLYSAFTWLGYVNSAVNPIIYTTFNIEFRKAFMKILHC

As for `CN(CCc1cccc(Cl)c1)CCN1CCCC1`, the Ki entry in assay [1] and in assay [3] was “Not Active” in each case. Also, in assay [2], the pKi was 5.19.
Consider `CN(CCN1CCCC1)Cc1ccc(Cl)c(Cl)c1`, for which the Ki entry in assay [1] and in assay [3] was “Not Active” each time. The compound also gave a pKi in assay [2] of 5.89.
For `CN(CCc1ccc(Cl)c(Cl)c1)CCN1CCCCCC1`, the pKi is 5.16 in assay [4] and 5.17 in assay [2]. Further, the Ki entry in assay [3] is reported as “Not Active”.
For `CCN(CCc1ccc(Cl)c(Cl)c1)CCN1CCCC1`, the Ki result in assay [1] and in assay [3] was “Not Active” each time. Besides, the pKi in assay [2] is 5.78.
Regarding `C[C@@H](CN1CCCC1)N(C)CCc1ccc(Cl)c(Cl)c1`, the pKi in assay [4] is 5.52; in assay [2] it was 4.95. Further, in assay [3], the Ki result is on record as “Not Active”.
For `CCN(CC)CCN(C)CCc1ccc(Cl)c(Cl)c1`, the Ki result in assay [1] and in assay [3] was “Not Active” each time. The compound further had a pKi in assay [2] of 5.52.
As to `CN(CCc1ccc(Cl)c(Cl)c1)CCN1CCCCC1`, the Ki entry in assay [1] and in assay [3] was “Not Active” in each case. In assay [2], this compound had a pKi of 5.92.
With `CN(CCc1ccc(Cl)c(Cl)c1)CCN1CCCC1`, the Ki entry in assay [1] and in assay [3] was “Not Active” in each case. The compound further showed a pKi in assay [2] of 5.95.
